# Where a SMILES comes first, the peptide text is derived from it.
# Tests used:
# Settings in all cases: read-out: pA2 (converted)
# Substance-K receptor = molecular target: T1, Substance-K receptor (Rattus norvegicus, UniProt P16610); assay: Inhibition of eledoisin binding to NK-2 receptor in rat vas deferens
# T1 sequence (P16610 whole entry): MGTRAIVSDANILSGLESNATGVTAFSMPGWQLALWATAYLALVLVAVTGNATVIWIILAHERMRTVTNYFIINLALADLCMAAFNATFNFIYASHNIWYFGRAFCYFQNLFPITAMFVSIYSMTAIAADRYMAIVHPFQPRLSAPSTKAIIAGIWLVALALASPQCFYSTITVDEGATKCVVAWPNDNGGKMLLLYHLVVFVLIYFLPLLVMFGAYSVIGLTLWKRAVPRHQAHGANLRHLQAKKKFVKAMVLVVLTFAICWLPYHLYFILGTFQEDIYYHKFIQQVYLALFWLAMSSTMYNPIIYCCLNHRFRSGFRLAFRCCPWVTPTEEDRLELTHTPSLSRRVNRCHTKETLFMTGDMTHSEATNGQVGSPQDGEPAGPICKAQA
# Summary of the method: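 Vas deferens from Sprague-Dawley rats (200–300 g), electrically stimulated contractions with supramaximal rectangular bipolar pulses. Eledoisin log dose-response curves; antagonism taken from rightward shift. pA2 by Schild regression over three or more antagonist concentrations, or apparent pA2 from one antagonist concentration via the standard Schild equation assuming unit slope.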
# Substance-P receptor = Substance-P receptor (Cavia porcellus, UniProt P30547); assay: Tested for antagonist activity toward NK-1 receptor in guinea pig ileum against the agonist eledoisin (mean +/-, n=4); format: functional, tissue-based
# Summary of the method: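 Guinea pig (male Dunkin-Hartley, 300–400 g) small-intestine longitudinal muscle, isometric contraction in Krebs-Henseleit at 37 °C with atropine, mepyramine, methysergide (each 5 μM) and indomethacin (1 μM). Antagonism measured as rightward shift of log dose-response curves to eledoisin. pA2 from Schild regression (least squares, three or more antagonist concentrations, three or more observations each), or apparent pA2 at a single concentration assuming unit slope (mean of 3–4 observations).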
# Neuromedin-K receptor = molecular target: T2, Neuromedin-K receptor (Rattus norvegicus, UniProt P16177); assay: Tested for antagonist activity toward NK-3 receptor in rat portal vein against the agonist eledoisin (mean +/-, n=4); format: functional
# T2 sequence (P16177 whole entry): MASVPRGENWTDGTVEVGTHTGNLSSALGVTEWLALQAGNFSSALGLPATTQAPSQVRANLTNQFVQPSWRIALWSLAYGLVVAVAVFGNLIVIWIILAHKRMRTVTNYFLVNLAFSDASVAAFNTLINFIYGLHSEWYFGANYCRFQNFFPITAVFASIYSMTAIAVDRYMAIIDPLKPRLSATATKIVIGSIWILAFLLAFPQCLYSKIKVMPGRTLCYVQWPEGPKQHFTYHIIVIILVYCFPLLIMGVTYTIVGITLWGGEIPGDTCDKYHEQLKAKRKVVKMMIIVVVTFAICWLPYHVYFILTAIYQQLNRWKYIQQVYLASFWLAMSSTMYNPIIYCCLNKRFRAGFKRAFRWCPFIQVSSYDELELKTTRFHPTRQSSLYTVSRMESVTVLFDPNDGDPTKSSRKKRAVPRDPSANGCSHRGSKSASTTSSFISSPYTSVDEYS
# Summary of the method: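 Rat portal vein longitudinal strips; frequency and amplitude of myogenic contractions recorded. Antagonist activity derived from rightward shift of eledoisin log dose-response curves. pA2 by Schild regression, least squares, three or more antagonist concentrations, or apparent pA2 at a single antagonist concentration assuming unit slope (mean of three or four observations).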
# Substance-P receptor, sequence (P30547 whole entry): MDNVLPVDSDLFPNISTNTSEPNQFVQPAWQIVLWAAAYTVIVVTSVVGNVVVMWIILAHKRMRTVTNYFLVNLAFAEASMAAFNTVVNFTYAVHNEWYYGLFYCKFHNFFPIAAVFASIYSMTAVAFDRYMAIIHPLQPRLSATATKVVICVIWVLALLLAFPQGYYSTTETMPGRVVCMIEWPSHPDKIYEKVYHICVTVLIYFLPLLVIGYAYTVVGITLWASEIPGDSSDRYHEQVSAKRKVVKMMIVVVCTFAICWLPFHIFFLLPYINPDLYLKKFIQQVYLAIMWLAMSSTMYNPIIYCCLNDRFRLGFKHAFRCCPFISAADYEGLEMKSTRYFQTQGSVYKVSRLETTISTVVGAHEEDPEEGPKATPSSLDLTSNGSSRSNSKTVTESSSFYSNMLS
SMILES,Kb (Substance-K receptor) [µM],Kb (Substance-P receptor) [µM],Kb (Neuromedin-K receptor) [µM]
CSCC[C@@H]1NC(=O)[C@H](CC(C)C)NC(=O)[C@@H]2CCCN2C(=O)[C@H](Cc2ccccc2)NC(=O)[C@H](Cc2c[nH]c3ccccc23)NC(=O)[C@H](CCC(N)=O)NC1=O,15.8,–,–
CSCC[C@@H]1NC(=O)[C@H](CC(C)C)N2C=C[C@@H](NC(=O)[C@H](Cc3ccccc3)NC(=O)[C@](C)(c3cccc4ccccc34)NC(=O)[C@H](CCC(N)=O)NC1=O)C2=O,2.51,–,–
CSCC[C@@H]1NC(=O)[C@H](CC(C)C)N2C=C[C@@H](NC(=O)[C@H](Cc3ccccc3)NC(=O)[C@H](Cc3ccccc3)NC(=O)[C@H](CCC(N)=O)NC1=O)C2=O,15.8,–,–
CSCC[C@@H]1NC(=O)[C@H](CC(C)C)NC(=O)[C@H]2CCCN2C(=O)[C@H](Cc2ccccc2)NC(=O)[C@H](Cc2c[nH]c3ccccc23)NC(=O)[C@H](CCC(N)=O)NC1=O,20,–,–
CSCC[C@@H]1NC(=O)[C@H](CC(C)C)NC(=O)CNC(=O)[C@H](Cc2ccccc2)NC(=O)[C@H](Cc2c[nH]c3ccccc23)NC(=O)[C@H](CCC(N)=O)NC1=O (cyclo(FGLMQW)),0.00794,2,7.94
CSCC[C@@H]1NC(=O)[C@H](CC(C)C)NC(=O)[C@H](Cc2ccccc2)NC(=O)[C@H](Cc2c[nH]c3ccccc23)NC(=O)[C@H](CCC(N)=O)NC1=O (cyclo(FLMQW)),0.631,–,–
